Laboratory results published in ChEMBL document CHEMBL4689842, “EUbOPEN Chemogenomics Library wave 1” (2021).

Test system: Fibroblast
Assay: Multiplex assay against human fibroblast
Type: toxicity, cell-based
Method in brief: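 Live cells were stained at seeding with Hoechst33342, BioTracker Green Microtubule Cytoskeleton Dye, MitoTracker Red and Annexin V Alexa Fluor 680, then imaged on a CQ1 microscope at 37°C and 5% CO2 after compound addition. CellPathfinder machine-learning gating split cells into Hoechst high-intensity objects or normal cells. Normal cells were split into healthy, pyknosed or fragmented nuclei, and pyknosed cells into mitotic or apoptotic. Tubulin, mitochondrial-mass and membrane-permeability phenotypes are per cents of healthy-nucleus cells.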

[1] = 12 h, 1 µM, compound concentration 1 uM, replicate 1
[2] = 12 h, 1 µM, compound concentration 1 uM, replicate 2
[3] = 12 h, 10 µM, compound concentration 10 uM, replicate 1
[4] = 12 h, 10 µM, compound concentration 10 uM, replicate 2
[5] = 24 h, 1 µM, compound concentration 1 uM, replicate 1
[6] = 24 h, 1 µM, compound concentration 1 uM, replicate 2
[7] = 24 h, 10 µM, compound concentration 10 uM, replicate 1
[8] = 24 h, 10 µM, compound concentration 10 uM, replicate 2

COc1cc2ncnc(Nc3ccc(F)c(Cl)c3)c2cc1NC(=O)/C=C/CN1CCCCC1 [DACOMITINIB ANHYDROUS]
Population Apoptotic (%) [1]: 72% | Population Fragmented Nuclei (%) [1]: 33% | Population Healthy Nuclei (%) [1]: 52% | Population Hoechst High Intensity Objects (%) [1]: 17% | Population Membrane Permeable-Phenotype (%) [1]: 6% | Population Mitochondria Different-Phenotype (%) [1]: 8% | Population Mitotic Cells (%) [1]: 27% | Population Normal (%) [1]: 82% | Population Pyknosed Nuclei (%) [1]: 14% | Population Tubulin-Different-Phenotype (%) [1]: 46% | Total Cell Count [1]: 248 | Population Apoptotic (%) [2]: 66% | Population Fragmented Nuclei (%) [2]: 56% | Population Healthy Nuclei (%) [2]: 36% | Population Hoechst High Intensity Objects (%) [2]: 57% | Population Membrane Permeable-Phenotype (%) [2]: 12% | Population Mitochondria Different-Phenotype (%) [2]: 25% | Population Mitotic Cells (%) [2]: 33% | Population Normal (%) [2]: 42% | Population Pyknosed Nuclei (%) [2]: 6% | Population Tubulin-Different-Phenotype (%) [2]: 25% | Total Cell Count [2]: 103 | Population Apoptotic (%) [3]: 58% | Population Fragmented Nuclei (%) [3]: 30% | Population Healthy Nuclei (%) [3]: 53% | Population Hoechst High Intensity Objects (%) [3]: 14% | Population Membrane Permeable-Phenotype (%) [3]: 7% | Population Mitochondria Different-Phenotype (%) [3]: 3% | Population Mitotic Cells (%) [3]: 41% | Population Normal (%) [3]: 85% | Population Pyknosed Nuclei (%) [3]: 15% | Population Tubulin-Different-Phenotype (%) [3]: 7% | Total Cell Count [3]: 214 | Population Apoptotic (%) [4]: 28% | Population Fragmented Nuclei (%) [4]: 47% | Population Healthy Nuclei (%) [4]: 40% | Population Hoechst High Intensity Objects (%) [4]: 35% | Population Membrane Permeable-Phenotype (%) [4]: 20% | Population Mitochondria Different-Phenotype (%) [4]: 16% | Population Mitotic Cells (%) [4]: 71% | Population Normal (%) [4]: 64% | Population Pyknosed Nuclei (%) [4]: 11% | Population Tubulin-Different-Phenotype (%) [4]: 16% | Total Cell Count [4]: 94 | Population Apoptotic (%) [5]: 72% | Population Fragmented Nuclei (%) [5]: 28% | Population Healthy Nuclei (%) [5]: 54% | Population Hoechst High Intensity Objects (%) [5]: 30% | Population Mitochondria Different-Phenotype (%) [5]: 22% | Population Mitotic Cells (%) [5]: 28% | Population Normal (%) [5]: 69% | Population Pyknosed Nuclei (%) [5]: 17% | Population Tubulin-Different-Phenotype (%) [5]: 46% | Total Cell Count [5]: 210 | Population Apoptotic (%) [6]: 100% | Population Fragmented Nuclei (%) [6]: 51% | Population Healthy Nuclei (%) [6]: 40% | Population Hoechst High Intensity Objects (%) [6]: 57% | Population Membrane Permeable-Phenotype (%) [6]: 5% | Population Mitochondria Different-Phenotype (%) [6]: 16% | Population Mitotic Cells (%) [6]: 0% | Population Normal (%) [6]: 42% | Population Pyknosed Nuclei (%) [6]: 8% | Population Tubulin-Different-Phenotype (%) [6]: 16% | Total Cell Count [6]: 106 | Population Apoptotic (%) [7]: 58% | Population Fragmented Nuclei (%) [7]: 32% | Population Healthy Nuclei (%) [7]: 50% | Population Hoechst High Intensity Objects (%) [7]: 18% | Population Membrane Permeable-Phenotype (%) [7]: 6% | Population Mitochondria Different-Phenotype (%) [7]: 2% | Population Mitotic Cells (%) [7]: 41% | Population Normal (%) [7]: 81% | Population Pyknosed Nuclei (%) [7]: 17% | Population Tubulin-Different-Phenotype (%) [7]: 3% | Total Cell Count [7]: 249 | Population Apoptotic (%) [8]: 33% | Population Fragmented Nuclei (%) [8]: 53% | Population Healthy Nuclei (%) [8]: 36% | Population Hoechst High Intensity Objects (%) [8]: 30% | Population Membrane Permeable-Phenotype (%) [8]: 21% | Population Mitochondria Different-Phenotype (%) [8]: 13% | Population Mitotic Cells (%) [8]: 66% | Population Normal (%) [8]: 69% | Population Pyknosed Nuclei (%) [8]: 9% | Population Tubulin-Different-Phenotype (%) [8]: 17% | Total Cell Count [8]: 91
